Calls of active or inactive are those of the source. The rule behind the calls is not given here.

A word on the inhibition: it is the drop in the measured response relative to a control, in per cent. In general, IC50 refers to the point on the concentration scale where inhibition reaches its midpoint. A low value points to greater potency in that assay. Broadly, the pKa is the negative logarithm of the acid dissociation constant. Lower therefore signals a group that gives up its proton readily.

Data set [1] has as its target Cholinesterase (Equus caballus) (UniProt P81908). In words: Inhibition of horse serum BChE at 10 uM using butyrylthiocholine chloride substrate by spectrophotometry based Ellman's assay. Summed up:
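Ellman kinetic assay in microplates: equine serum BChE (final 0.350 U/ml) added last to start reaction; butyrylthiocholine chloride pseudo-substrate with DTNB; absorbance at 412 nm; 25 °C (room temperature). Tris-HCl 50 mM pH 8 buffer with DMSO ≤0.05% final. Compound absorbance read before enzyme addition as blank. Physostigmine 10 µM final as positive control. Primary screen at 10 µM.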
In general terms: Ellman's reagent forms a yellow product with free thiols.

For the next data set, the target named is Cholinesterase (Equus caballus, UniProt P81908). The experiment in a line: Inhibition of horse serum BChE at using butyrylthiocholine chloride substrate by spectrophotometry based Ellman's assay.
A further data set deals with Acetylcholinesterase (Electrophorus electricus, UniProt O42275). In words: Inhibition of electric eel AChE at using acetylthiocholine iodide substrate by spectrophotometry based Ellman's assay.
Data set [2] is described as follows: Dissociation constant, pKa of the compound at 52 uM at pH 2.3 to 12.3 by UV-Vis spectroscopy. In kind it is physicochemical.

Sequence of Acetylcholinesterase (O42275 whole entry): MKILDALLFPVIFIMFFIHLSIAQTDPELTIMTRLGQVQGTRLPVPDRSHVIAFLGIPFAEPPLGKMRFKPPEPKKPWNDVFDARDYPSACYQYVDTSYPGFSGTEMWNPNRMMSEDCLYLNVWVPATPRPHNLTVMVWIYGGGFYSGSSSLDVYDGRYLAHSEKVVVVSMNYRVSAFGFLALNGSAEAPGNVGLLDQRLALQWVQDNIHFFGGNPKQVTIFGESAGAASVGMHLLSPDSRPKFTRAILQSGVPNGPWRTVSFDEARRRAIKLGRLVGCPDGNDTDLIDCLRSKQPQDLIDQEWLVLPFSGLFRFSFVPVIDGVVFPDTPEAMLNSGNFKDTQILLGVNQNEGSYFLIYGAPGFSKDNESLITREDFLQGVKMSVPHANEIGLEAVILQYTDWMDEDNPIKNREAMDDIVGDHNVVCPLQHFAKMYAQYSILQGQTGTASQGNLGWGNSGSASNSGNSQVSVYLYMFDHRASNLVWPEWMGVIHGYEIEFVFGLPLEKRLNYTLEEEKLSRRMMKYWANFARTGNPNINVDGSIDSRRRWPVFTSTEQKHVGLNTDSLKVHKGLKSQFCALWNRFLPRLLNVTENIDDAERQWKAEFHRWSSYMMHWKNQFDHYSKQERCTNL
Sequence of Cholinesterase (Equus caballus) (P81908 whole entry): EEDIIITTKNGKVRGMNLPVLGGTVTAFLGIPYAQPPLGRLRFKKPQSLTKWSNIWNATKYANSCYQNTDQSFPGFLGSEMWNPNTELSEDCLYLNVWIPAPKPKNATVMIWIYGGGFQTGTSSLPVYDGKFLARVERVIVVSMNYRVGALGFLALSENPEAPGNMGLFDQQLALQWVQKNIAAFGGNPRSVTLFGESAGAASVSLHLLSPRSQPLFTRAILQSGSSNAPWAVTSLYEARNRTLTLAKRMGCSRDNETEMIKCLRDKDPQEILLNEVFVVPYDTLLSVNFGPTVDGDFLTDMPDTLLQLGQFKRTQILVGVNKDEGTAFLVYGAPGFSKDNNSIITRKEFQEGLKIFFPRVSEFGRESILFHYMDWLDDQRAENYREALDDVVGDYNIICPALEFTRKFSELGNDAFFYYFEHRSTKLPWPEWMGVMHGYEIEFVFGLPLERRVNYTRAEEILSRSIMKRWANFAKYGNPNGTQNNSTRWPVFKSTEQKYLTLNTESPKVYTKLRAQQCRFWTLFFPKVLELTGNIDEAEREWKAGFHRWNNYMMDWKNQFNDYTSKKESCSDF
Sequence of Cholinesterase (P81908 whole entry): as above

In the case of `CC[n+]1ccc2cc(-c3ccc4ccccc4c3)nc(O)c2c1`, the inhibition in data set [1] came out at 59.5%. As to `Oc1nc(-c2ccc3ccccc3c2)cc2cc[n+](Cc3ccccc3)cc12`, the inhibition in data set [1] turned out to be 97.1%. Further, the IC50 against Cholinesterase was found to be 2880 nM; against Acetylcholinesterase, 990 nM. With `Oc1nc2c(c3cc[n+](Cc4ccccc4)cc13)CCc1ccccc1-2`, in data set [1], the inhibition result was “inactive”. The same measure, in the same setting: as for `CC[n+]1ccc2cc(-c3ccccc3)nc(O)c2c1`, the figure is 45.9%. For the compound `Oc1nc(-c2ccccc2)cc2cc[n+](Cc3ccccc3)cc12`, in data set [1], the inhibition worked out at 76.4%. The IC50 against Cholinesterase was 4990 nM; at Acetylcholinesterase, 2570 nM. Consider `C[n+]1ccc2cc(-c3ccccc3)[nH]c(=O)c2c1`, for which the inhibition in data set [1] was found to be 51.6%. For the compound `CC[n+]1ccc2c3c(nc(O)c2c1)-c1ccccc1C3`, the inhibition in data set [1] came to 77.3%. 1550 nM corresponded to half-maximal inhibition against Acetylcholinesterase (IC50). In the case of `CC[n+]1ccc2cc(-c3ccccn3)nc(O)c2c1`, the inhibition in data set [1] was 48.5%. For `C[n+]1ccc2cc(-c3ccccc3)nc(O)c2c1`, in data set [2], the pKa at 52 µM was 8.7.

These data come from ChEMBL document CHEMBL4138073, “Synthesis and biological evaluation of 8-hydroxy-2,7-naphthyridin-2-ium salts as novel inhibitors of acetylcholinesterase (AChE) and butyrylcholinesterase (BChE)” (Medchemcomm, 2017).
